Screens as filed in PubChem BioAssay.
Arbovirus inh: antivirals against arbovirus infection, primary screen, cell-based, full library, 10K replicate subset. arbovirus infection cell-based antiviral screen. 200,000 tested, 0.37% active. inhibition, % at 10 µM. AID 1251, 2008; in the data active = inhibition above about 30%
PKD1 inh: inhibitors of human PKD1 kinase, biochemical, fluorescence polarization; PKD1 kinase fluorescence polarization assay; inhibition, % (test concentration not listed); 200,000 tested, 0.056% active
Target sequence (Q15139 whole entry, looked up): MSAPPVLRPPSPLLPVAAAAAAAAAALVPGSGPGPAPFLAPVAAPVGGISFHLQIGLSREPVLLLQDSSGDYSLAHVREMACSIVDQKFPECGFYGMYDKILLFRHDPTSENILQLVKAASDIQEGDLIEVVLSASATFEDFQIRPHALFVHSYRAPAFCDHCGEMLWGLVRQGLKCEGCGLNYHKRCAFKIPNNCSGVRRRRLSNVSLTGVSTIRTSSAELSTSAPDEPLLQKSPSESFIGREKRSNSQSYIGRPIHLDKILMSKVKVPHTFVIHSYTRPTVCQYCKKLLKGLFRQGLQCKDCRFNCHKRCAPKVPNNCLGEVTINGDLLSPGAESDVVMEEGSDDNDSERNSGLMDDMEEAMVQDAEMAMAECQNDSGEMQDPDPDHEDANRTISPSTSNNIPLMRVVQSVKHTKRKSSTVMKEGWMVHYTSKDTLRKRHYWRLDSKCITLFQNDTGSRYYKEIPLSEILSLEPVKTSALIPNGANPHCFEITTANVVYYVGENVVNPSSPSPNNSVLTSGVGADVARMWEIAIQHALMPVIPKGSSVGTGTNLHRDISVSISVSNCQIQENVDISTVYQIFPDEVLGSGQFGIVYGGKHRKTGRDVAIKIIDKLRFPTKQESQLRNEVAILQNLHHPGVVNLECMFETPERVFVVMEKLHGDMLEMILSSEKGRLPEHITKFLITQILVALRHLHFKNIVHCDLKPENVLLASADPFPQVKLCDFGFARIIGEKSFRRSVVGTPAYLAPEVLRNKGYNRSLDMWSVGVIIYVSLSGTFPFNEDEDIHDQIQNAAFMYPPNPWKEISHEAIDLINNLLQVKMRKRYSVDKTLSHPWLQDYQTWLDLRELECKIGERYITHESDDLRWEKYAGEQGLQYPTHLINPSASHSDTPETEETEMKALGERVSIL
CHOP inhibitor: inhibitors of CHOP promoter induction, primary screen, cell-based, unfolded protein response, luciferase reporter. CHO-K1 CHOP-promoter luciferase, tunicamycin-induced, 15-18 h. inhibition, % at 10 µM. 220,000 tested, 3.8% active;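 active = compounds that reduced the stress-induced luciferase reporter signal by more than about 70% of percent inhibition, limit read from the data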
Wee1 stabilizer: Wee1 degradation inhibitors, primary screen, cell-based, HeLa, Wee1K328M-luciferase, luminescence; 220,000 tested, 1.2% active; reporter increase, % at 5 µM; HeLa Luc-Wee1K328M stability; 100% = proteasome inhibitor MG132 effect; Wee1-like protein kinase (Homo sapiens), P30291;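 active = activation above the mean of all tested compounds plus 3 SD, set per screening run, cut at about 8.8% in these data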;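 also: cells exposed to compound for 20 h before luminescence read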
Lmaj promast: Leishmania major promastigote growth inhibition, primary screen | Leishmania major promastigotes, resazurin fluorescence viability | inhibition, % at 10 µM | 200,000 tested, 9% active;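 also: promastigotes grown with compound for 44 hours at 28 °C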
Rad51 HR inh: human RAD51 strand exchange inhibitors, primary screen, biochemical, fluorescence | DNA repair protein RAD51 homolog 1 (Homo sapiens), Q06609 | hRad51 DNA strand exchange, fluorescence dequenching | inhibition, % at 10 µM | 200,000 tested, 0.085% active;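 active = inhibition above 40% at the single screening dose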
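Material: Human Rad51 nucleoprotein filaments preassembled on unlabelled ssDNA | Also added: Labelled 47-mer dsDNA for strand exchange | Dosing: Single dose, 10 µM final compound | Schedule: 30-min compound preincubation and 15-min exchange, both room temperature | Technique: Fluorescence dequenching at 485/520 nm | Measure: Percent inhibition relative to plate controls and blanks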
Numbers stand for hits; 0 = inactive; - = no result given. Only some compounds are listed: those with a hit (about 12% of all), similar ones and a draw of the others. Rule as the data show it, unless noted: active = inhibition above about 50%; inactive = the rest.

SMILES	Arbovirus inh	PKD1 inh	CHOP inhibitor	Wee1 stabilizer	Lmaj promast	Rad51 HR inh
Cc1cc(C)c(C(=O)c2ccc(C(=O)NC(C)(C)C)cc2)c(C)c1	0	0	0	0	0	0
O=c1/c(=C/c2cn(-c3ccccc3)nc2-c2ccc(F)cc2)sc2nc3ccccc3n12	0	0	0	0	0	0
CC1(C)Cc2cccc(OCC(O)CN3CCN(c4ccccn4)CC3)c2O1 (stereo unspecified)	0	0	0	0	85	0
CCOC(=O)C1(Cc2ccccc2C(F)(F)F)CCN(C2CCCC2)CC1	0	0	0	0	80	0
CCCCN(CC)CCCNC(=S)Nc1ccc2nc(N3CCN(CC)CC3)cc(C)c2c1	0	0	0	0	96	0
CC1(C)CC(N2CCN(Cc3ccccc3)CC2)=CC(=[N+]2CCCCC2)C1	-	-	0	0	-	0
CCN(CC)CCNc1nc2cc(OC)c(OC)cc2c2nc(-c3ccccc3)nn12	0	0	0	0	100.5	0
CCOC(=O)c1cc(C#N)c(Nc2ccc(C)cc2)nc1C(F)(F)F	-	-	0	0	-	0
Nc1nnc(N)c2ccccc12	0	0	0	0	0	0
CCn1c2ccccc2c2cc(NC(=O)CSc3nnc(-c4cccc(Cl)c4)o3)ccc21	0	0	0	0	89	-
C/C(=N\NC(=O)c1ccccc1F)c1ccc2c(c1)Nc1ccccc1S2	0	0	0	0	0	0
O=C(CN1CCCc2ccccc21)N/N=C/c1ccc(O)cc1O	0	0	0	0	98.3	0
CC(=O)c1c(C)[nH]c(C(=O)CN2C(=O)NC(C)(CCC(C)C)C2=O)c1C (stereo unspecified)	0	0	0	0	0	0
COC(=O)c1cc(C)sc1NC(=O)C1CC=CCC1C(=O)O (stereo unspecified)	0	0	0	0	0	0
COc1cc(/C(C)=N/NC(=O)CSc2nncn2C)ccc1OCc1ccccc1Cl	0	0	0	0	73	0
Nc1cc(=O)[nH]c(SCC(=O)N2CCCCC2)n1	0	0	0	0	0	0
O=C(NCCC1=CCCCC1)C(=O)NCC(c1ccco1)N1CCN(c2ccccc2F)CC1 (stereo unspecified)	0	0	0	0	74.2	0
CN(CC(=O)Nc1ccc(SC(F)F)cc1)C1CCCCC1	0	0	0	0	0	0
CC(C)c1ccc(OCc2ccc(C(=O)NN3CCN(C)CC3)o2)cc1	0	0	0	0	0	-
Cc1nn(CCc2nn[nH]n2)c2nc(-c3ccc(C4CCCCC4)cc3)cc(C(F)(F)F)c12	0	0	106	0	0	0
O=C(O)CCCN1C(=O)/C(=C/c2cn(-c3ccccc3)nc2-c2cccs2)SC1=S	0	0	85.2	0	0	0
COc1ccc(-n2c(-c3ccc(Br)cc3)c[n+]3c2CCC3)cc1	0	0	0	0	100	0
COc1ccc2nc(Nc3nc(CSc4ccc(C)cc4)cc(=O)[nH]3)nc(C)c2c1	0	0	0	0	65	0
Cc1ccc(S(=O)(=O)N2CCN(C(=O)Cc3ccccc3)CC2)cc1	0	0	0	0	0	0
COc1cccc(C(=O)NCC(=O)OCC(=O)Nc2cc(OC)c([N+](=O)[O-])cc2C)c1	0	0	0	0	0	0
SMILES	Arbovirus inh	PKD1 inh	CHOP inhibitor	Wee1 stabilizer	Lmaj promast	Rad51 HR inh
CCCCOC(=O)Nc1ccc(N2CCCCC2)cc1	0	0	0	9.1	0	0
O=S(=O)(c1ccc(F)cc1)N1CC2CCCN2c2ccc(C(F)(F)F)cc21 (stereo unspecified)	0	0	75	0	0	0
COCCCNC(=O)/C(C#N)=C/c1cccc(NC(=O)c2ccccc2Cl)c1	0	0	0	0	75.0	0
N#Cc1c(NCCN)nc(NCc2ccccc2)c2c1CCN(Cc1ccccc1)C2	-	0	-	0	97	0
CCc1cccc(CC)c1NC(=S)NCc1nc2ccccc2[nH]1	0	0	0	0	0	0
O=C(CSc1ccccc1C(=O)O)NCC1CCCCC1	0	0	0	0	0	0
O=C(CN1CCN(Cc2ccccc2)CC1)Nc1ccc2c(c1)CCC2	0	0	0	0	74	0
Cc1cc(C)n(Cc2ccc(NC(=O)c3ccc(COc4ccccc4Br)cc3)cc2)n1	0	0	0	0	56.1	-
O=C(Nc1cccc(Br)c1)c1ccc(CSc2ccccc2)cc1	0	0	0	0	0	-
CCOC(=O)C1CCN(Cc2ccccc2C)CC1	0	0	0	0	88.7	0
Cn1c(-c2ccc3c(c2)OCO3)cnc1NCc1cccc(Cl)c1	0	0	0	0	93	0
CC1CCCC(C)N1CC(C)(C)NS(=O)(=O)c1ccc(Cl)cc1 (stereo unspecified)	0	0	0	0	88	0
Cc1ccc(S(=O)(=O)NCCCN2CCOCC2)c(C)c1	0	0	0	0	52	0
O=C(NCCc1c[nH]c2ccccc12)Nc1cccc2ccccc12	0	0	0	0	0	0
Cc1onc(-c2c(Cl)cccc2Cl)c1COC(=O)c1ccc(Cl)cc1	-	-	0	0	-	0
NC(=O)C(=O)NCCCN1CCOCC1	0	0	0	0	0	0
Cc1ccsc1C(=O)C1CCCN(Cc2cn(C)nc2-c2ccccc2)C1 (stereo unspecified)	0	0	0	0	0	0
Cc1cc(OCCCC(=O)N2CCCCC2)cc(C)c1Cl	0	0	83	0	0	0
Cc1cccc(-n2nc3c([n+]2[O-])CCc2nonc2-3)c1C	0	0	0	0	0	0
CCc1ccc(-n2c(SCc3c(C)noc3C)nnc2-c2ccncc2)cc1	0	0	0	0	72.0	0
COc1ccc(-n2c(C)nc3sc4c(c3c2=O)CCC4)cc1	0	0	0	0	0	0
COc1cccc(/C=C/C(=O)OCC(=O)c2c[nH]c3ccccc23)c1OC	0	0	0	0	0	-
CN1CCC(N(C)C(=O)/C(C#N)=C/c2ccc(OC(F)F)cc2)CC1	-	-	0	0	-	44.6
Cc1cccc(CN2CCN(C(=O)CCl)CC2)c1	0	0	0	0	99.6	0
CCC(=NCCc1c(C)[nH]c2ccccc12)C1=C(O)CC(c2ccccc2)CC1=O (stereo unspecified)	0	0	0	0	96	0
SMILES	Arbovirus inh	PKD1 inh	CHOP inhibitor	Wee1 stabilizer	Lmaj promast	Rad51 HR inh
CC/C(=N/NC(=O)c1ccc(Br)o1)c1ccc(Cl)cc1	0	0	0	0	0	-
Cc1nn(-c2ccccc2)c(Cl)c1/C=C(\C#N)C(=O)NC(C)C	0	0	0	0	99.9	0
COc1ccc(-n2c(-c3ccc(Br)cc3)c[n+]3c2SC(C)C3)cc1 (stereo unspecified)	0	0	0	0	100	0
Cc1cc(N(CCO)CCO)ccc1C(c1ccc(N(CCO)CCO)cc1C)c1ccccc1Cl	0	0	0	0	0	0
Cc1nc2c(-c3ccccc3)c(C)[nH]n2c(=O)c1Cc1ccccc1	0	0	0	0	0	0
Cc1ccc(S(=O)(=O)/C(=C\N(C)C)c2cnc(Cl)s2)cc1	0	0	0	0	0	0
